Tests used:
[1] = target: T1, Melanocyte-stimulating hormone receptor (Homo sapiens, UniProt Q01726); assay: Inhibitory activity against hMC1R transfected in HEK293 cells; type: cell-based
Method in brief: (§1)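 Competition binding on whole HEK293 cells stably expressing the human receptor, seeded 48 h prior. Binding buffer was MEM, 25 mM HEPES pH 7.4, 0.2% BSA, 1,10-phenanthroline, leupeptin and bacitracin. Cells washed and lysed, then gamma counted. IC50 from nonlinear least-squares fit; mean of two experiments in triplicate.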
Target sequence in this assay (Q01726 whole entry): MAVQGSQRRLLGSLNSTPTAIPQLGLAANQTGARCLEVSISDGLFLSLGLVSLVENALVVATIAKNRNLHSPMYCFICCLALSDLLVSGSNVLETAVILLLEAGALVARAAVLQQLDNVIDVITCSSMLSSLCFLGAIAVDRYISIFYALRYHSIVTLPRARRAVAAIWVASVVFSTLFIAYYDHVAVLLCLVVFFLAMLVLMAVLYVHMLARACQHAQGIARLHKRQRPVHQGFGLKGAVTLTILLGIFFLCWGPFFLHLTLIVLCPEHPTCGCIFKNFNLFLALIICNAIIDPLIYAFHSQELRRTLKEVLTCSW

Melanocortin receptor 3 [2] = target: T2, Melanocortin receptor 3 (Homo sapiens, UniProt P41968); assay: Inhibitory activity against hMC3R transfected in HEK293 cells; type: cell-based; method in brief: as §1
T2 sequence (P41968 whole entry): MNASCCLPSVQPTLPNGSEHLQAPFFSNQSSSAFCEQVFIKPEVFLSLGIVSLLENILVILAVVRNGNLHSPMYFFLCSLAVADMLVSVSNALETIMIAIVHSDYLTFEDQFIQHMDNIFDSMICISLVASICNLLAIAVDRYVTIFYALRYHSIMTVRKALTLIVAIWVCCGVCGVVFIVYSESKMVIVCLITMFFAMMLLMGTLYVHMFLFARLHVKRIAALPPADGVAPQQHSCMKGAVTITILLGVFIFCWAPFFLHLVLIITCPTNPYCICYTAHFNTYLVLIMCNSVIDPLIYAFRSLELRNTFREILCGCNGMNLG

Melanocortin receptor 4 [3] = target: T3, Melanocortin receptor 4 (Homo sapiens, UniProt P32245); assay: Inhibitory activity against hMC4R transfected in HEK293 cells; type: cell-based; method in brief: as §1
T3 sequence (P32245 whole entry): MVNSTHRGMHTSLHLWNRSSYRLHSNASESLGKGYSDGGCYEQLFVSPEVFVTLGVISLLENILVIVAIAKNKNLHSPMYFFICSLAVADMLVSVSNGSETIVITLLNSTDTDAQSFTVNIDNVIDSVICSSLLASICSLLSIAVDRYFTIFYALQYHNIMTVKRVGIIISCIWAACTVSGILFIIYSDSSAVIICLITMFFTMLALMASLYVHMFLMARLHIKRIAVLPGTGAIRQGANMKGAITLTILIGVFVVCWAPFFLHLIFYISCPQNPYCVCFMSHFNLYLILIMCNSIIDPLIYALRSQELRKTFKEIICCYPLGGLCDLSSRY

Melanocortin receptor 5 [4] = target: T4, Melanocortin receptor 5 (Homo sapiens, UniProt P33032); assay: Inhibitory activity against hMC5R transfected in HEK293 cells; type: cell-based; method in brief: as §1
T4 sequence (P33032 whole entry): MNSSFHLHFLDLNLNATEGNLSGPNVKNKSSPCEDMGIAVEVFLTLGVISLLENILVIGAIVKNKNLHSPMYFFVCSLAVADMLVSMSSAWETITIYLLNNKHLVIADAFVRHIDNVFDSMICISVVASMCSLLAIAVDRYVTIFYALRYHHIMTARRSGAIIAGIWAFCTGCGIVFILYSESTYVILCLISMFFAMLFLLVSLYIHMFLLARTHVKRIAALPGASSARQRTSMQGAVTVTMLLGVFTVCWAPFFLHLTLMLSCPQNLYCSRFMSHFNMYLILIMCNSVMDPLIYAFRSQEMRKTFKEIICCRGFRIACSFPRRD

[5] = target: T1, Melanocyte-stimulating hormone receptor; assay: Activity against hMC1R transfected in HEK293 cells by intracellular cAMP accumulation; type: functional, cell-based
Method in brief: (§2)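 HEK293 cells stably transfected with human receptor, grown to confluence in MEM with 10% FBS, seeded 48 h before assay. Cells preincubated 1 min at 37 °C in EBSS with IBMX (0.5 mM stock). Peptide added (10^-10 to 10^-5 M), 3 min at 37 °C. Stopped with ice-cold Tris/EDTA, boiled, cAMP measured by competitive binding kit. EC50 from nonlinear least-squares fit; mean of two experiments in triplicate.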

Melanocortin receptor 3 [6] = target: T2, Melanocortin receptor 3; assay: Activity against hMC3R transfected in HEK293 cells by intracellular cAMP accumulation; type: functional, cell-based; method in brief: as §2
Melanocortin receptor 4 [7] = target: T3, Melanocortin receptor 4; assay: Activity against hMC4R transfected in HEK293 cells by intracellular cAMP accumulation; type: functional, cell-based; method in brief: as §2
Melanocortin receptor 5 [8] = target: T4, Melanocortin receptor 5; assay: Activity against hMC5R transfected in HEK293 cells by intracellular cAMP accumulation; type: functional, cell-based; method in brief: as §2

| IC50 [1] | IC50 (Melanocortin receptor 3 [2]) | IC50 (Melanocortin receptor 4 [3]) | IC50 (Melanocortin receptor 5 [4]) | %max [5] | EC50 [5] | %max (Melanocortin receptor 3 [6]) | EC50 (Melanocortin receptor 3 [6]) | Kb (Melanocortin receptor 3 [6]; read-out: pA2 (converted)) | %max (Melanocortin receptor 4 [7]) | EC50 (Melanocortin receptor 4 [7]) | %max (Melanocortin receptor 5 [8]) | EC50 (Melanocortin receptor 5 [8]) | Kb (Melanocortin receptor 5 [8]; read-out: pA2 (converted)) | SMILES |
| --- | --- | --- | --- | --- | --- | --- | --- | --- | --- | --- | --- | --- | --- | --- |
| 4 µM | 1.7 nM | 180 nM | 2.2 nM | 0% | > 10 µM | 0% | > 10000 nM | 3.98 nM | 13% | 16 nM | 0% | > 10 µM | 2 nM | CCCC[C@@H]1NC(=O)CC[C@@H](C(N)=O)NC(=O)[C@H](Cc2c[nH]c3ccccc23)NC(=O)[C@H](CCCN=C(N)N)NC(=O)[C@@H](Cc2ccc3ccccc3c2)NC(=O)[C@H](C(C)C)NC1=O |
|  |  |  |  | 0% |  | 0% |  |  | 0% |  | 0% |  |  | CCCC[C@@H]1NC(=O)CC[C@@H](C(N)=O)NC(=O)[C@H](Cc2c[nH]c3ccccc23)NC(=O)[C@H](CCCN=C(N)N)NC(=O)[C@@H](Cc2ccc3ccccc3c2)NC(=O)[C@H](Cc2c[nH]cn2)NC1=O |
| > 10 µM | 12 nM | 100 nM | 2.3 nM |  | > 10 µM |  | > 10000 nM |  |  | > 10000 nM |  | > 10 µM |  | CCCC[C@@H]1NC(=O)CC[C@@H](C(N)=O)NC(=O)[C@H](Cc2c[nH]c3ccccc23)NC(=O)[C@H](CCCN=C(N)N)NC(=O)[C@@H](Cc2ccc3ccccc3c2)NC(=O)[C@H](Cc2cnc[nH]2)NC1=O |
| 3 µM | 6 nM | 16 nM | 3.8 nM | 0% | > 1 µM | 0% | > 10000 nM |  | 31% | 340 nM | 10% | 0.2 µM |  | CCCC[C@@H]1NC(=O)CC[C@@H](C(N)=O)NC(=O)[C@H](Cc2c[nH]c3ccccc23)NC(=O)[C@H](CCCN=C(N)N)NC(=O)[C@@H](Cc2ccc3ccccc3c2)NC(=O)[C@H](CCCC)NC1=O |
| > 10 µM | 560 nM | 170 nM | 100 nM | 0% | > 10 µM | 147% | 37 nM |  | 48% | 2000 nM | 0% | > 10 µM |  | CCCC[C@@H]1NC(=O)CC[C@@H](C(N)=O)NC(=O)[C@H](Cc2c[nH]c3ccccc23)NC(=O)[C@H](CCCN=C(N)N)NC(=O)[C@@H](Cc2ccccc2)NC(=O)[C@H](Cc2c[nH]cn2)NC1=O |
| 1 µM | 1.4 nM | 65 nM | 1.4 nM | 0% | > 1 µM | 0% | > 10000 nM |  | 50% | 130 nM | 0% | > 10 µM |  | CCCC[C@@H]1NC(=O)CC[C@@H](C(N)=O)NC(=O)[C@H](Cc2c[nH]c3ccccc23)NC(=O)[C@H](CCCN=C(N)N)NC(=O)[C@@H](Cc2ccc3ccccc3c2)NC(=O)[C@H](CCC(N)=O)NC1=O |
| > 10 µM | 250 nM | 600 nM | 70 nM | 0% | > 10 µM | 27% | 300 nM |  | 50% | > 1000 nM | 0% | > 10 µM |  | CCCC[C@@H]1NC(=O)CC[C@@H](C(N)=O)NC(=O)[C@H](Cc2c[nH]c3ccccc23)NC(=O)[C@H](CCCN=C(N)N)NC(=O)[C@@H](Cc2ccccc2)NC(=O)[C@H](CCCC)NC1=O |
| > 10 µM | > 10000 nM | 150 nM | > 10000 nM | 0% | > 10 µM | 0% | > 10000 nM |  | 0% | > 10000 nM | 0% | > 10 µM |  | CCCC[C@@H]1NC(=O)CC[C@@H](C(N)=O)NC(=O)[C@H](Cc2c[nH]c3ccccc23)NC(=O)[C@H](CCCN=C(N)N)NC(=O)[C@@H](Cc2ccccc2)NC(=O)[C@H](CC(=O)O)NC1=O |
| > 10 µM | 140 nM | 34 nM | 44 nM | 0% | > 10 µM | 7% | 2800 nM |  | 0% | > 10000 nM | 0% | > 10 µM |  | CCCC[C@@H]1NC(=O)CC[C@@H](C(N)=O)NC(=O)[C@H](Cc2c[nH]c3ccccc23)NC(=O)[C@H](CCCN=C(N)N)NC(=O)[C@@H](Cc2ccc3ccccc3c2)NC(=O)[C@H](CCC(=O)O)NC1=O |
| > 10 µM | 600 nM | 2500 nM | 110 nM | 0% | > 10 µM | 108% | 27 nM |  | 25% | 3000 nM | 75% | 0.18 µM |  | CCCC[C@@H]1NC(=O)CC[C@@H](C(N)=O)NC(=O)[C@H](Cc2c[nH]c3ccccc23)NC(=O)[C@H](CCCN=C(N)N)NC(=O)[C@@H](Cc2ccccc2)NC(=O)[C@H](C(C)C)NC1=O |

| SMILES | IC50 [1] | IC50 (Melanocortin receptor 3 [2]) | IC50 (Melanocortin receptor 4 [3]) | IC50 (Melanocortin receptor 5 [4]) | %max [5] | EC50 [5] | %max (Melanocortin receptor 3 [6]) | EC50 (Melanocortin receptor 3 [6]) | Kb (Melanocortin receptor 3 [6]; read-out: pA2 (converted)) | %max (Melanocortin receptor 4 [7]) | EC50 (Melanocortin receptor 4 [7]) | %max (Melanocortin receptor 5 [8]) | EC50 (Melanocortin receptor 5 [8]) | Kb (Melanocortin receptor 5 [8]; read-out: pA2 (converted)) |
| --- | --- | --- | --- | --- | --- | --- | --- | --- | --- | --- | --- | --- | --- | --- |
| CCCC[C@@H]1NC(=O)CC[C@@H](C(N)=O)NC(=O)[C@H](Cc2c[nH]c3ccccc23)NC(=O)[C@H](CCCN=C(N)N)NC(=O)[C@@H](Cc2ccc3ccccc3c2)NC(=O)[C@H](CC(=O)O)NC1=O | > 10 µM | 820 nM | 170 nM | 220 nM |  | > 10 µM |  | > 10000 nM |  |  | > 10000 nM |  | > 10 µM |  |
| CCCC[C@@H]1NC(=O)CC[C@@H](C(N)=O)NC(=O)[C@H](Cc2c[nH]c3ccccc23)NC(=O)[C@H](CCCN=C(N)N)NC(=O)[C@@H](Cc2ccc3ccccc3c2)NC(=O)[C@@H](CC(=O)O)NC1=O |  |  |  |  | 0% |  | 0% |  |  | 0% |  | 0% |  |  |
| CCCC[C@@H]1NC(=O)CC[C@@H](C(N)=O)NC(=O)[C@H](Cc2c[nH]c3ccccc23)NC(=O)[C@H](CCCN=C(N)N)NC(=O)[C@@H](Cc2ccc3ccccc3c2)NC(=O)[C@H](CCCN=C(N)N)NC1=O | 1.5 µM | 2.6 nM | 77 nM | 2.3 nM |  | > 10 µM |  | > 10000 nM |  |  | 530 nM |  | > 10 µM |  |
| CCCC[C@@H]1NC(=O)CC[C@@H](C(N)=O)NC(=O)[C@H](Cc2c[nH]c3ccccc23)NC(=O)[C@H](CCCN=C(N)N)NC(=O)[C@@H](Cc2ccccc2)NC(=O)[C@@H](CCC(N)=O)NC1=O |  |  |  |  | 20% |  | 60% |  |  | 0% |  | 8% |  |  |
| CCCC[C@@H]1NC(=O)CC[C@@H](C(N)=O)NC(=O)[C@H](Cc2c[nH]c3ccccc23)NC(=O)[C@H](CCCN=C(N)N)NC(=O)[C@@H](Cc2ccccc2)NC(=O)[C@H]2CCCN2C1=O |  |  |  |  | 0% |  | 0% |  |  | 0% |  | 10% |  |  |
| CCCC[C@@H]1NC(=O)CC[C@@H](C(N)=O)NC(=O)[C@H](Cc2c[nH]c3ccccc23)NC(=O)[C@H](CCCN=C(N)N)NC(=O)[C@@H](Cc2ccccc2)NC(=O)[C@@H](CCC(=O)O)NC1=O |  |  |  |  | 0% |  | 54% |  |  | 0% |  | 0% |  |  |
| CCCC[C@@H]1NC(=O)CC[C@@H](C(N)=O)NC(=O)[C@H](Cc2c[nH]c3ccccc23)NC(=O)[C@H](CCCN=C(N)N)NC(=O)[C@@H](Cc2ccccc2)NC(=O)[C@H](CCC(=O)O)NC1=O | > 10 µM | 1200 nM | > 10000 nM | 3060 nM |  | > 10 µM |  | 4300 nM |  |  | > 10000 nM |  | > 10 µM |  |
| CCCC[C@@H]1NC(=O)CC[C@@H](C(N)=O)NC(=O)[C@H](Cc2c[nH]c3ccccc23)NC(=O)[C@H](CCCN=C(N)N)NC(=O)[C@@H](Cc2ccccc2)NC(=O)[C@H](CCC(N)=O)NC1=O | 1 µM | 270 nM | > 10000 nM | 500 nM |  | 1 µM |  | 1700 nM |  |  | > 10000 nM |  | 0.3 µM |  |
| CCCC[C@@H]1NC(=O)CC[C@@H](C(N)=O)NC(=O)[C@H](Cc2c[nH]c3ccccc23)NC(=O)[C@H](CCCN=C(N)N)NC(=O)[C@@H](Cc2ccccc2)NC(=O)[C@@H]2CCCN2C1=O | > 10 µM | 2700 nM | 2700 nM | 400 nM |  | > 10 µM |  | > 10000 nM |  |  | 10000 nM |  | 0.85 µM |  |
| CCCC[C@@H]1NC(=O)CC[C@@H](C(N)=O)NC(=O)[C@H](Cc2c[nH]c3ccccc23)NC(=O)[C@H](CCCN=C(N)N)NC(=O)[C@@H](Cc2ccccc2)NC(=O)[C@H](CCCN=C(N)N)NC1=O | 1.4 µM | 140 nM | 270 nM | 68 nM |  | > 10 µM |  | 1.2 nM |  |  | 174 nM |  | > 10 µM |  |
| CCCC[C@@H]1NC(=O)CC[C@@H](C(N)=O)NC(=O)[C@H](Cc2c[nH]c3ccccc23)NC(=O)[C@H](CCCN=C(N)N)NC(=O)[C@@H](Cc2ccccc2)NC(=O)[C@@H](CCCN=C(N)N)NC1=O |  |  |  |  | 0% |  | 112% |  |  | 63% |  | 0% |  |  |
| CCCC[C@@H]1NC(=O)CC[C@@H](C(N)=O)NC(=O)[C@H](Cc2c[nH]c3ccccc23)NC(=O)[C@H](CCCN=C(N)N)NC(=O)[C@@H](Cc2ccc3ccccc3c2)NC(=O)[C@@H](CCCN=C(N)N)NC1=O |  |  |  |  | 0% |  | 0% |  |  | 10% |  | 0% |  |  |

Source: ChEMBL document CHEMBL1138987, “Development of cyclic gamma-MSH analogues with selective hMC3R agonist and hMC3R/hMC5R antagonist activities” (J Med Chem, 2006)
